Published values from different studies.
Compare with care: the assays were run in different laboratories.
RPS6KA3 N-terminal kinase domain: Ribosomal protein S6 kinase alpha-3, N-terminal kinase domain (RPS6KA3, Homo sapiens, UniProt P51812)
RPS6KA3: Ribosomal protein S6 kinase alpha-3 (RPS6KA3, Homo sapiens, UniProt P51812)

| SMILES | target | test | conditions | measurement | value |
| --- | --- | --- | --- | --- | --- |
| Cc1nn(C)cc1-c1nc2c(N3CCN(Cc4ccc(Cl)cc4)CC3)c(Cl)cnc2[nH]1 | RPS6KA3 N-terminal kinase domain | binding, competition with immobilised ligand | 1 µM | remaining binding | 84% |
| Cn1cncc1[C@](O)(COc1ccc(C#N)cc1-c1ccc(OC(F)(F)F)cc1)c1ccc(C#N)cc1 | RPS6KA3 N-terminal kinase domain | cell-free assay, competition with immobilised ligand | 1 µM | remaining binding | 100% |
| Cn1cc(-c2cc(F)cc(N3CCn4c(cc5c4CCCC5)C3=O)c2CO)cc(Nc2ccc(N3CCN(C4COC4)CC3)cn2)c1=O | RPS6KA3 | enzyme activity, inhibitor | 0.1 µM | inhibition | 7% |
| CC(C)(C)c1cc(C=C(C#N)C#N)cc(Br)c1O | RPS6KA3 | enzyme activity, inhibitor | 0.5 µM | remaining activity | 92.2% |
| N#CC1(c2ccccn2)CCN(Cc2cc(C(=O)O)c(=O)n3ccccc23)CC1 | Ribosomal protein S6 kinase alpha-3, C-terminal kinase domain (RPS6KA3, Homo sapiens, UniProt P51812) | cell-free assay, competition with immobilised ligand | 1 µM | remaining binding | 100% |
| COc1cc(Nc2ncc(F)c(Nc3ccc4c(n3)NC(=O)C(C)(C)O4)n2)cc(OC)c1OC | RPS6KA3 N-terminal kinase domain | binding, competition with immobilised ligand | 10 µM | inhibition | 88% |
| O=c1[nH]c2ccccc2n1C1CCN(Cc2ccc(-c3[nH]c4cc5ncnc5cc4nc3-c3ccccc3)cc2)CC1 | RPS6KA3 | cell-free assay | 0.5 µM | remaining signal | 96.6% |
| Nc1ncc(-c2nc(N3CCOCC3)nc(N3CCOCC3)n2)c(C(F)F)n1 | RPS6KA3 N-terminal kinase domain | binding, competition with immobilised ligand | 10 µM | remaining binding | 59% |
| Cn1cc(-c2cccc(N3CCc4c(sc5c4CC(C)(C)C5)C3=O)c2CO)cc(Nc2ccncn2)c1=O | RPS6KA3 | enzyme activity, inhibitor | 1 µM | inhibition | 1% |
